Assay results published in ChEMBL document CHEMBL1138835, “Inhibitors of multiple mutants of Plasmodium falciparum dihydrofolate reductase and their antimalarial activities” (J Med Chem, 2004).

Assays:
[1] = target: Bifunctional dihydrofolate reductase-thymidylate synthase (Plasmodium falciparum K1, UniProt P13922, C59R/I164L/N51I/S108N); experiment: Binding affinity towards mutant dihydrofolate reductase (N51I+C59R+S108N+I164L DHFR) of Plasmodium falciparum
[2] = system: Bifunctional dihydrofolate reductase-thymidylate synthase (Plasmodium falciparum K1), P13922 [UNDEFINED MUTATION]; experiment: Ratio of binding affinity for mutant (N51I+C59R+S108N+I164L) to that of wild type dihydrofolate reductase
Chain of Bifunctional dihydrofolate reductase-thymidylate synthase (Plasmodium falciparum K1), P13922 [UNDEFINED MUTATION] (P13922 whole entry, looked up, stated change not applied): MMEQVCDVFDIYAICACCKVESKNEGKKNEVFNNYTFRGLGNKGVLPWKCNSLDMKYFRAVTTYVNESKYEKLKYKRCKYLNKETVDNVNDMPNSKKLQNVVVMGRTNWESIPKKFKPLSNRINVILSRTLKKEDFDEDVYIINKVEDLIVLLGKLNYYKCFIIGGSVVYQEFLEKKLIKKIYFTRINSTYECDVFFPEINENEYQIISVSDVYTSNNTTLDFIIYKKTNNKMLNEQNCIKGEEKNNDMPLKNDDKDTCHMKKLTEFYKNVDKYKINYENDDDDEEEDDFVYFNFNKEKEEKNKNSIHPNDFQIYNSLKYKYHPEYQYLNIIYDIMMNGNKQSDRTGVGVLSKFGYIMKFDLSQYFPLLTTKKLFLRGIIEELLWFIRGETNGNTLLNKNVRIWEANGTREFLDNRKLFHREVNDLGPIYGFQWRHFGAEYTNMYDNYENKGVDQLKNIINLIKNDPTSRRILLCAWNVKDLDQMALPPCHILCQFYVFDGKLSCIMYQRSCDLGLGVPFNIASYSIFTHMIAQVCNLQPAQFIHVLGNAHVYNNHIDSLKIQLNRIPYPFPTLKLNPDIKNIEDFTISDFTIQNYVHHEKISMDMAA
How it was run: (§1)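 Each ratio is Ki for the mutant PfDHFR divided by Ki for wild-type PfDHFR. The recombinant enzymes were expressed in E. coli BL21(DE3)pLysS and purified on methotrexate-Sepharose. Ki was derived assuming inhibitors compete with substrate binding.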

[3] = target: Bifunctional dihydrofolate reductase-thymidylate synthase (Plasmodium falciparum K1, UniProt P13922, C59R/N51I/S108N); experiment: Binding affinity towards mutant dihydrofolate reductase (N51I+C59R+S108N DHFR) of Plasmodium falciparum
Chain of Bifunctional dihydrofolate reductase-thymidylate synthase (Plasmodium falciparum K1, UniProt P13922, C59R/N51I/S108N) (P13922 whole entry, looked up, stated change not applied): as above

[4] = target: Bifunctional dihydrofolate reductase-thymidylate synthase (Plasmodium falciparum K1) (UniProt P13922); experiment: Ratio of binding affinity for mutant (N51I+C59R+S108N) to that of wild type dihydrofolate reductase; how it was run: as §1
Chain of Bifunctional dihydrofolate reductase-thymidylate synthase (Plasmodium falciparum K1) (P13922 whole entry, looked up): as the sequence (P13922 whole entry, looked up, stated change not applied) above

[5] = system: Bifunctional dihydrofolate reductase-thymidylate synthase (Plasmodium falciparum K1), P13922 [UNDEFINED MUTATION]; experiment: Ratio of binding affinity for mutant (C59R+S108N+I164L) to that of wild type dihydrofolate reductase; how it was run: as §1
[6] = target: Bifunctional dihydrofolate reductase-thymidylate synthase (Plasmodium falciparum K1, UniProt P13922, C59R/I164L/S108N); experiment: Binding affinity towards mutant dihydrofolate reductase (C59R+S108N+I164L DHFR) of Plasmodium falciparum
Chain of Bifunctional dihydrofolate reductase-thymidylate synthase (Plasmodium falciparum K1, UniProt P13922, C59R/I164L/S108N) (P13922 whole entry, looked up, stated change not applied): as above

Vero [7] = experiment: Relative antiplasmodial activity to cytotoxicity in Plasmodium falciparum V1/S infected Vero cells; assay type: functional
Vero [8] = experiment: In vitro cytotoxicity against Plasmodium falciparum infected vero cell line.; assay type: functional, cell-based; settings: Chlorocebus sabaeus
How it was run: (§2)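 Cytotoxicity (IC50, μM) run against three mammalian lines: Vero (African green monkey kidney fibroblasts), KB (human epidermoid carcinoma) and BC (human breast cancer). Testing followed the Skehan et al. protocol.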

Vero [9] = experiment: Relative antiplasmodial activity to cytotoxicity in Plasmodium falciparum Csl-2 infected Vero cells; assay type: functional
Vero [10] = experiment: Relative antiplasmodial activity to cytotoxicity in Plasmodium falciparum TM4/8.2 infected Vero cells; assay type: functional
BC [11] = experiment: In vitro cytotoxicity against BC cell line.; settings: Homo sapiens
KB [12] = experiment: Relative antiplasmodial activity to cytotoxicity in Plasmodium falciparum TM4/8.2 infected KB cells; assay type: functional
BC [13] = experiment: Relative antiplasmodial activity to cytotoxicity in Plasmodium falciparum TM4/8.2 infected BC cells; assay type: functional
KB [14] = experiment: In vitro cytotoxicity against Plasmodium falciparum infected KB cell line; assay type: functional, cell-based; settings: Homo sapiens; how it was run: as §2
KB [15] = experiment: Relative antiplasmodial activity to cytotoxicity in Plasmodium falciparum Csl-2 infected KB cells; assay type: functional
KB [16] = experiment: Relative antiplasmodial activity to cytotoxicity in Plasmodium falciparum V1/S infected KB cells; assay type: functional
BC [17] = experiment: Relative antiplasmodial activity to cytotoxicity in Plasmodium falciparum Csl-2 infected BC cells; assay type: functional
[18] = target: Bifunctional dihydrofolate reductase-thymidylate synthase (Plasmodium falciparum K1, UniProt P13922, A16V/S108T); experiment: Binding affinity towards mutant dihydrofolate reductase (A16V+S108T DHFR) of Plasmodium falciparum.
Chain of Bifunctional dihydrofolate reductase-thymidylate synthase (Plasmodium falciparum K1, UniProt P13922, A16V/S108T) (P13922 whole entry, looked up, stated change not applied): as above

[19] = system: Bifunctional dihydrofolate reductase-thymidylate synthase (Plasmodium falciparum K1), P13922 [UNDEFINED MUTATION]; experiment: Ratio of binding affinity for mutant (A16V+S108T) to that of wild type dihydrofolate reductase; how it was run: as §1

Chain of Bifunctional dihydrofolate reductase-thymidylate synthase (Plasmodium falciparum K1, UniProt P13922, C59R/I164L/N51I/S108N) (P13922 whole entry, looked up, stated change not applied): as above

| SMILES | Ki [1] | Ratio [2] | Ki [3] | Ratio [4] | Ratio [5] | Ki [6] | Safety ratio (Vero [7]) | IC50 (Vero [8]) | Safety ratio (Vero [9]) | Safety ratio (Vero [10]) | IC50 (BC [11]) | Safety ratio (KB [12]) | Safety ratio (BC [13]) | IC50 (KB [14]) | Safety ratio (KB [15]) | Safety ratio (KB [16]) | Safety ratio (BC [17]) | Ki [18] | Ratio [19] |
| --- | --- | --- | --- | --- | --- | --- | --- | --- | --- | --- | --- | --- | --- | --- | --- | --- | --- | --- | --- |
| Nc1nc(N)c(-c2ccccc2)c(CCCO)n1 | 549 nM | 6.5 | 58.5 nM | 0.7 | 1.4 | 121 nM | – | – | – | – | – | – | – | – | – | – | – | – | – |
| NC1=NC(c2ccccc2)N(c2ccc(Cl)cc2)C(N)=N1 (configuration not stated) | 2440 nM | – | 196 nM | – | – | 1870 nM | – | – | – | – | – | – | – | – | – | – | – | – | – |
| Nc1nc(N)c(-c2cccc(Cl)c2)c(CCCO)n1 | 57 nM | 6.1 | 2.3 nM | 0.25 | 3.2 | 29 nM | 3.6 | 22.3 µM | 11.7 | 20.3 | 15 µM | 9.2 | 13.6 | 10.1 µM | 5.3 | 1.6 | 7.9 | – | – |
| CC(C)C1(C)N=C(N)N=C(N)N1c1ccc(Cl)cc1 (configuration not stated) | > 10000 nM | > 274 | 1370 nM | 37.5 | 127 | 4620 nM | – | – | – | – | – | – | – | – | – | – | – | 44.8 µM | 1230 |
| CCCCCCC1(C)N=C(N)N=C(N)N1c1ccc(Cl)cc1 (configuration not stated) | 69.2 nM | 115 | 11.3 nM | 18.8 | 69.6 | 41.8 nM | – | – | – | – | – | – | – | – | – | – | – | 0.955 µM | 1590 |
| NC1=NC(c2cccc(Oc3ccccc3)c2)N(c2ccc(Cl)cc2)C(N)=N1 (configuration not stated) | 239 nM | 478 | 23.6 nM | 47.1 | 264 | 132 nM | – | – | – | – | – | – | – | – | – | – | – | 0.0027 µM | 5.4 |
| Nc1nc(N)c(-c2cccc(Cl)c2)c(CCCOC(=O)c2ccccc2)n1 | 3.6 nM | 2.4 | 0.8 nM | 0.5 | 0.5 | 0.8 nM | 8.1 | 61 µM | 32.1 | 29 | 9.5 µM | 4 | 4.5 | 8.4 µM | 4.4 | 1.1 | 5 | – | – |
| CCc1nc(N)nc(N)c1-c1ccccc1 | 32 nM | – | 3 nM | – | – | 25 nM | – | – | – | – | – | – | – | – | – | – | – | – | – |
| Nc1nc(N)c(-c2cccc(Cl)c2)c(CCCOC(=O)OCc2ccccc2)n1 | 3.6 nM | 3 | 1.1 nM | 0.9 | 0.7 | 0.8 nM | 0.9 | 5.2 µM | 2.7 | 2.7 | 3.6 µM | 0.8 | 1.9 | 1.6 µM | 0.8 | 0.3 | 1.9 | – | – |
| CCCC1(C)N=C(N)N=C(N)N1c1ccc(Cl)cc1 (configuration not stated) | 4430 nM | 1270 | 560 nM | 160 | 1040 | 3650 nM | – | – | – | – | – | – | – | – | – | – | – | 9.23 µM | 2640 |
| CC(=O)OCCCc1nc(N)nc(N)c1-c1cccc(Cl)c1 | 31.4 nM | 10.1 | 1.8 nM | 0.6 | 1 | 3.2 nM | 9.4 | 50 µM | 27.8 | 31.3 | 10 µM | 10.6 | 6.3 | 17 µM | 9.4 | 3.2 | 5.6 | – | – |
